Results on six molecules are retold here after publication PMC3601785 (ACS medicinal chemistry letters, 2012).

The structures appear in SMILES notation.

Data set [1] concerns mitogen-and stress-activated kinase. To be noted: cited from earlier work.
Data set [2] has as its system p70 S6 kinase. The settings on record: cited from earlier work.
Data set [3] deals with Aurora B. The settings on record: [ATP] lower than in the RSK assay; cited from earlier work.
Data set [4] is described as follows: pharmacokinetic analysis, single i.v. or i.p. dose. Type of data set: in vivo, male CD-1 mice. The settings on record: male, CD-1, mouse, plasma, other: intravenous (i.v.) or intraperitoneal (i.p.). Summed up:
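Single dose given iv or ip to male CD-1 mice in 1:1:15 Cremophor:EtOH:phosphate-buffered saline. Plasma concentrations used to derive half-life, Cmax, C0 (maximum plasma concentration extrapolated to t = 0) and AUC extrapolated to infinity and normalized to dose in mg/kg.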

A short description of data set [5]: aqueous solubility. Type of data set: physicochemical.
For data set [6], the system named is PIM 3. The settings on record: [ATP] lower than in the RSK assay; cited from earlier work.
Data set [7] has as its system RSK biomarkers (peEF2, cyclin D1, phospho-motif) in MCF-7 cells. The data set can be described thus: RSK biomarkers in PMA-stimulated MCF-7 cells by immunoblotting. Type of data set: cell-based, human. To be noted: MCF-7 cells pre-treated with SL0101 (100 μM) or 7 (25 μM), then PMA. Summed up: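 MCF-7 cells pretreated with test compound (reference inhibitor 100 μM; analogue 25 μM) or vehicle, then treated with DMSO or the mitogen PMA. Lysates analysed by immunoblotting for RSK biomarkers, including eEF2 phosphorylation.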
(Immunoblotting shows a protein as a band on a membrane.)

For data set [8], the target named is T1, purified, recombinant RSK2 (Homo sapiens, UniProt P51812). Briefly: in vitro kinase assay, inhibition of purified recombinant RSK2. Type of data set: biochemical.
T1 sequence (P51812 whole entry, species assumed): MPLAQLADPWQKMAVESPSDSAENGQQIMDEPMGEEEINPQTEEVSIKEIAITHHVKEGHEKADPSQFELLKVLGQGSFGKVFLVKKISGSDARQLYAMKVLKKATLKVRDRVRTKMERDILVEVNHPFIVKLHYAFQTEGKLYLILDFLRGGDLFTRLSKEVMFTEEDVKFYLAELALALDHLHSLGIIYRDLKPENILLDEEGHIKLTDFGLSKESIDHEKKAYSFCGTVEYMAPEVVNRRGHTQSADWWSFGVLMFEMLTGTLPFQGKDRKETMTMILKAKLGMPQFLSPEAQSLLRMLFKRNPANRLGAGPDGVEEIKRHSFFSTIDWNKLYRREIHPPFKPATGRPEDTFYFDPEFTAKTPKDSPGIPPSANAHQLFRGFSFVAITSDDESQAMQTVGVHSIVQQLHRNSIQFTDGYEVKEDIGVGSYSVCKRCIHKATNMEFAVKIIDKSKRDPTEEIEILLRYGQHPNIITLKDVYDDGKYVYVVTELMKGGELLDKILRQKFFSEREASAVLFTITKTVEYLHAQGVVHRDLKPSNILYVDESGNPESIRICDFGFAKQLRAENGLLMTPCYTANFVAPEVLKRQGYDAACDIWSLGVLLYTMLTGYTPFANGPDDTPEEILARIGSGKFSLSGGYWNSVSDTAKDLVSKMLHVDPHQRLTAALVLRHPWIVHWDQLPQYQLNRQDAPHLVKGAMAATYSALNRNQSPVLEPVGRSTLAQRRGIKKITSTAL
For data set [9], the system named is MCF-10A cells. The data set can be described thus: MCF-10A proliferation. Type of data set: cell-based. The settings on record: various concentrations, 48 h. Summed up:
(§1)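 Test compound added at time 0 at various concentrations. Proliferation read as cellular ATP content after 48 h of treatment. Values expressed as fold proliferation as a percentage of vehicle-treated cells. n = 3 experiments, each in quadruplicate, with SD and Student's t test against vehicle; for MCF-7, also against the reference inhibitor.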

In data set [10] the test system is MCF-7 cells. Briefly: MCF-7 proliferation. Type of data set: cell-based, human. Summed up:
as §1

The target in data set [11] is T1, purified, recombinant RSK2. To be noted: cited from earlier work.

Turning to `CC(=O)O[C@@H]1[C@@H](OC(C)=O)[C@@H](O)[C@H](Oc2c(-c3ccc(O)cc3)oc3cc(O)cc(O)c3c2=O)O[C@H]1C` [SL0101], the “inhibition of mitogen-and stress-activated kinase” value in [1] is listed as “did not inhibit”. The “inhibition of p70 S6 kinase” value in [2] is recorded as “did not inhibit”. The “inhibition of Aurora B” value in [3] is reported as “partially inhibit”. Moreover, in [4], the half-life (usually the time in which the quantity being followed falls by half) was less than 30 min. In data set [5] (carrier of 1:1:15 Cremophor:EtOH:phosphate-buffered saline was required), the solubility (commonly the dissolved amount per volume that the medium holds) is listed as “limited solubility”. The “inhibition of PIM 3” value in data set [6] was “partially inhibit”. In data set [7], the “cyclin D1 levels” value was “decreased cyclin D1 levels”; the “intensity of band at ~ 27 kDa, (Lys/Arg)XX(Lys/Arg)X(pSer/pThr) motif antibody” value was “intensity decreases”; the “peEF2 levels compared to the PMA control” value was “increased peEF2 levels”.

Regarding `CCC[C@@H]1O[C@@H](Oc2c(-c3ccc(O)cc3)oc3cc(O)cc(O)c3c2=O)[C@H](O)[C@H](O)[C@H]1OC(C)=O` [compound 5], the “change of RSK2 IC50 in comparison to the 5″-n-propyl analogue 3” value (“change … to the 5″-n-propyl analogue 3” below) in data set [8] was “increased the IC50, but this difference was not statistically significant”.

`CCC[C@@H]1O[C@@H](Oc2c(-c3ccc(O)cc3)oc3cc(O)cc(O)c3c2=O)[C@H](OC(C)=O)[C@H](O)[C@H]1OC(C)=O` [compound 6]: the “change … to the 5″-n-propyl analogue 3” value in data set [8] is reported as “did not alter the IC50”.

As to `CCC[C@@H]1O[C@@H](Oc2c(-c3ccc(O)cc3)oc3cc(O)cc(O)c3c2=O)[C@H](O)[C@H](OC(C)=O)[C@H]1OC(C)=O` [compound 7], the “inhibition of MCF-10A proliferation” value in [9] is given as “not MCF-10A proliferation”. Further, the solubility in data set [5] (aqueous solution) is no more than 25 µM. For the same molecule, in data set [7], the “cyclin D1 levels” value is “decreased cyclin D1 levels”; the “intensity of band at ~ 27 kDa, (Lys/Arg)XX(Lys/Arg)X(pSer/pThr) motif antibody” value is given as “intensity decreases”; the “peEF2 levels compared to the PMA control” value is given as “increased peEF2 levels”. In addition, the “ability to inhibit MCF-7 proliferation, fold better compared to SL0101 (1)” value in [10] is on record as 2 fold. Besides, the “inhibition of MCF-7 proliferation” value in data set [10] (various concentrations, 48 h) is “inhibits MCF-7”.

Take `CCC[C@@H]1O[C@@H](Oc2c(-c3ccc(O)cc3)oc3cc(O)cc(O)c3c2=O)[C@H](OC(C)=O)[C@H](OC(C)=O)[C@H]1OC(C)=O` [compound 8]: the “change … to the 5″-n-propyl analogue 3” value in data set [8] is “doubled the IC50”.

`CC1OC(Oc2c(-c3ccc(O)cc3)oc3cc(O)cc(O)c3c2=O)C(O)C(O)C1O` (centres unmarked) [deacetylated SL0101]: the “potency for RSK inhibition, fold less potent than SL0101 (1)” value in data set [11] is listed as ~ 10 fold.
